Results published in the RNAGym collection of RNA variant scans (doi:10.1002/anie.201605470).

B1: Osa-1-4 twister ribozyme (parent)
chain: CCGCCUAACACUGCCAAUGCCGGUCCCAAGCCCGGAUAAAAGUGGAGGGGGCGG

Variants of: B1
Assay: self-cleavage, relative activity (ratio to wild type); higher = more cleavage; co-transcriptional
In short: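 The 48 positions downstream of the cleavage site in a DNA template for a 54-nucleotide Oryza sativa twister ribozyme carried 97 % wild-type base and 1 % of each other base. After in vitro transcription (2 h, 37 °C) with co-transcriptional self-cleavage, the RNA was reverse-transcribed with a template-switching oligonucleotide, PCR-amplified and deep-sequenced. Relative activity is the fraction cleaved, judged by reads with or without upstream sequence and normalised to wild type.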

Question: With CCGCCUAACACUGCCAAUGCCGGUCCAAAGUCCGGAUAAAAGUGGAGGGGGCGG [C27A C31U] as the variant, how does the self-cleavage read?
Answer: Its self-cleavage is 0.09.

Question: For CCGCCUAACACUGCCAAUGCCGGUCCAAAGACCGGAUAAAAGUGGAGGGGGCGG [C27A C31A], which self-cleavage is on record?
Answer: Its self-cleavage is 0.06.

Question: For CCGCCUAACACUGCCAAUGCCGGUCCAAAGGCCGGAUAAAAGUGGAGGGGGCGG [C27A C31G], which self-cleavage is on record?
Answer: The self-cleavage was 0.04.

Question: For CCGCCUAACACUGCCAAUGCCGGUCUCAAGCCCGGAUAAAAGUGGAAGGGGCGG [C26U G47A], which self-cleavage is on record?
Answer: Its self-cleavage is 0.08.

Question: Which self-cleavage does the source give for CCGCCUAACACUGCCAAUGCCGGUCUCAAGCCCGGAUAAAAGUGGACGGGGCGG [C26U G47C] here?
Answer: The self-cleavage was 0.07.

Question: For CCGCCUAACACUGCCAAUGCCGGUCUCAAGCCCGGAUAAAAGUGGAUGGGGCGG [C26U G47U], which self-cleavage is on record?
Answer: Its self-cleavage is 0.06.

Question: For CCGCCUAACACUGCCAAUGCCGGUCUCAACCCCGGAUAAAAGUGGAGGGGGCGG [C26U G30C], which self-cleavage is on record?
Answer: The self-cleavage was 0.04.

Question: For CCGCCUAACACUGCCAAUGCCGGUCUCAAACCCGGAUAAAAGUGGAGGGGGCGG [C26U G30A], which self-cleavage is on record?
Answer: The self-cleavage was 0.03.

Question: With CCGCCUAACACUGCCAAUGCCGGUCUCAAUCCCGGAUAAAAGUGGAGGGGGCGG [C26U G30U] as the variant, how does the self-cleavage read?
Answer: Its self-cleavage is 0.03.

Question: Which self-cleavage does the source give for CCGCCUAACACUGCCAAUGCCGGUCCAAAGCCCGGAUAAAAGUGGAGGGGGCGG [C27A] here?
Answer: The self-cleavage was 0.37.

Question: With CCGCCUAACACUGCCAAUGCCCGUCCAAAGCCCGGAUAAAAGUGGAGGGGGCGG [C27A G22C] as the variant, how does the self-cleavage read?
Answer: The self-cleavage was 0.03.

Question: With CCGCCUAACACUGCCAAUGCCAGUCCAAAGCCCGGAUAAAAGUGGAGGGGGCGG [C27A G22A] as the variant, how does the self-cleavage read?
Answer: Its self-cleavage is 0.1.

Question: For CCGCCUAACACUGCCAAUGCCUGUCCAAAGCCCGGAUAAAAGUGGAGGGGGCGG [C27A G22U], which self-cleavage is on record?
Answer: Its self-cleavage is 0.06.

Question: With CCGCCUAACACUGCCAAUGCCGGUCCAAAGCCCGGAUAAAAGUAGAGGGGGCGG [C27A G44A] as the variant, how does the self-cleavage read?
Answer: The self-cleavage was 0.1.

Question: With CCGCCUAACACUACCAAUGCCGGUCCAAAGCCCGGAUAAAAGUGGAGGGGGCGG [C27A G13A] as the variant, how does the self-cleavage read?
Answer: Its self-cleavage is 0.03.

Question: With CCGCCUAACACUUCCAAUGCCGGUCCAAAGCCCGGAUAAAAGUGGAGGGGGCGG [C27A G13U] as the variant, how does the self-cleavage read?
Answer: Its self-cleavage is 0.02.

Question: Which self-cleavage does the source give for CCGCCUAACACUCCCAAUGCCGGUCCAAAGCCCGGAUAAAAGUGGAGGGGGCGG [C27A G13C] here?
Answer: Its self-cleavage is 0.01.

Question: With CCGCCUAACACUGCCAAUGCCGGUCUCAAGCCCGGAUAAAAGUAGAGGGGGCGG [C26U G44A] as the variant, how does the self-cleavage read?
Answer: The self-cleavage was 0.4.

Question: Which self-cleavage does the source give for CCGCCUAACACUGCCAAUGCCGGUCUCAAGCCCGGAUAAAAGUCGAGGGGGCGG [C26U G44C] here?
Answer: Its self-cleavage is 0.92.

Question: With CCGCCUAACACUGCCAAUGCCGGUCUCAAGCCCGGAUAAAAGUUGAGGGGGCGG [C26U G44U] as the variant, how does the self-cleavage read?
Answer: Its self-cleavage is 0.71.

Question: Which self-cleavage does the source give for CCGCCUAACACUGCCAAUGCCGGUCCAAAGCCCGAAUAAAAGUGGAGGGGGCGG [C27A G35A] here?
Answer: Its self-cleavage is 0.39.

Question: For CCGCCUAACACUGCCAAUGCCGGUCCAAAGCCCGUAUAAAAGUGGAGGGGGCGG [C27A G35U], which self-cleavage is on record?
Answer: The self-cleavage was 0.16.

Question: For CCGCCUAACACUGCCAAUGCCGGUCCAAAGCCCGCAUAAAAGUGGAGGGGGCGG [C27A G35C], which self-cleavage is on record?
Answer: Its self-cleavage is 0.07.

Question: For CCGCCUAACACUGCCAAUGCCGGUCCAAAGCGCGGAUAAAAGUGGAGGGGGCGG [C27A C32G], which self-cleavage is on record?
Answer: Its self-cleavage is 0.06.

Question: With CCGCCUAACACUGCCAAUGCCGGUCCAAAGCACGGAUAAAAGUGGAGGGGGCGG [C27A C32A] as the variant, how does the self-cleavage read?
Answer: The self-cleavage was 0.09.

Question: For CCGCCUAACACUGCCAAUGCCGGUCCAAAGCUCGGAUAAAAGUGGAGGGGGCGG [C27A C32U], which self-cleavage is on record?
Answer: Its self-cleavage is 0.06.

Question: For CCGCCUAAAACUGCCAAUGCCGGUCCAAAGCCCGGAUAAAAGUGGAGGGGGCGG [C27A C9A], which self-cleavage is on record?
Answer: The self-cleavage was 0.09.

Question: For CCGCCUAAUACUGCCAAUGCCGGUCCAAAGCCCGGAUAAAAGUGGAGGGGGCGG [C27A C9U], which self-cleavage is on record?
Answer: The self-cleavage was 0.07.

Question: Which self-cleavage does the source give for CCGCCUAAGACUGCCAAUGCCGGUCCAAAGCCCGGAUAAAAGUGGAGGGGGCGG [C27A C9G] here?
Answer: The self-cleavage was 0.1.

Question: With CCGCCUAACACUGCCAAUGCCGUUCUCAAGCCCGGAUAAAAGUGGAGGGGGCGG [C26U G23U] as the variant, how does the self-cleavage read?
Answer: Its self-cleavage is 0.04.

Question: Which self-cleavage does the source give for CCGCCUAACACUGCCAAUGCCGCUCUCAAGCCCGGAUAAAAGUGGAGGGGGCGG [C26U G23C] here?
Answer: The self-cleavage was 0.04.

Question: For CCGCCUAACACUGCCAAUGCCGGUCUCAAGCCCGGAUAAAAGUGGAGGGGGCUG [C26U G53U], which self-cleavage is on record?
Answer: The self-cleavage was 0.11.

Question: Which self-cleavage does the source give for CCGCCUAACACUGCCAAUGCCGGUCUCAAGCCCGGAUAAAAGUGGAGGGGGCCG [C26U G53C] here?
Answer: The self-cleavage was 0.08.

Question: For CCGCCUAACACUGCCAAUGCCGGUCUCAAGCCCGGAUAAAAGUGGAGGGGGCAG [C26U G53A], which self-cleavage is on record?
Answer: The self-cleavage was 0.22.

Question: With CCGCCUAACACUGCCAAUGCCGGUCUCAAGCCCGGAUAAAAGCGGAGGGGGCGG [C26U U43C] as the variant, how does the self-cleavage read?
Answer: Its self-cleavage is 0.14.

Question: Which self-cleavage does the source give for CCGCCUAACACUGCCAAUGCCGGUCUCAAGCCCGGAUAAAAGAGGAGGGGGCGG [C26U U43A] here?
Answer: Its self-cleavage is 0.32.

Question: Which self-cleavage does the source give for CCGCCUAACACUGCCAAUGCCGGUCUCAAGCCCGGAUAAAAGGGGAGGGGGCGG [C26U U43G] here?
Answer: Its self-cleavage is 0.15.

Question: With CCGCCUAACACUGCCAAUGCCGGUCCAAAACCCGGAUAAAAGUGGAGGGGGCGG [C27A G30A] as the variant, how does the self-cleavage read?
Answer: The self-cleavage was 0.02.

Question: With CCGCCUAACACUGCCAAUGCCGGUCCAAACCCCGGAUAAAAGUGGAGGGGGCGG [C27A G30C] as the variant, how does the self-cleavage read?
Answer: Its self-cleavage is 0.03.

Question: With CCGCCUAACACUGCCAAUGCCGGUCCAAAUCCCGGAUAAAAGUGGAGGGGGCGG [C27A G30U] as the variant, how does the self-cleavage read?
Answer: The self-cleavage was 0.03.

Question: Which self-cleavage does the source give for CCGCCUAACACUGCCAAUGCCGGUCUCAAGCCCGGAUAAAAAUGGAGGGGGCGG [C26U G42A] here?
Answer: The self-cleavage was 0.13.

Question: Which self-cleavage does the source give for CCGCCUAACACUGCCAAUGCCGGUCUCAAGCCCGGAUAAAACUGGAGGGGGCGG [C26U G42C] here?
Answer: Its self-cleavage is 0.1.

Question: With CCGCCUAACACUGCCAAUGCCGGUCUCAAGCCCGGAUAAAAUUGGAGGGGGCGG [C26U G42U] as the variant, how does the self-cleavage read?
Answer: The self-cleavage was 0.04.

Question: With CCGCCUAACACUGCCAAGGCCGGUCUCAAGCCCGGAUAAAAGUGGAGGGGGCGG [C26U U18G] as the variant, how does the self-cleavage read?
Answer: The self-cleavage was 0.93.

Question: For CCGCCUAACACUGCCAACGCCGGUCUCAAGCCCGGAUAAAAGUGGAGGGGGCGG [C26U U18C], which self-cleavage is on record?
Answer: The self-cleavage was 0.88.

Question: With CCGCCUAACACUGCCAAAGCCGGUCUCAAGCCCGGAUAAAAGUGGAGGGGGCGG [C26U U18A] as the variant, how does the self-cleavage read?
Answer: Its self-cleavage is 0.88.

Question: For CCGCCUAACACUGCCAAUGCCGGUCUCAAGCCCGGAUAAAAGUGGAGGGGGCGU [C26U G54U], which self-cleavage is on record?
Answer: The self-cleavage was 0.62.

Question: With CCGCCUAACACUGCCAAUGCCGGUCUCAAGCCCGGAUAAAAGUGGAGGGGGCGC [C26U G54C] as the variant, how does the self-cleavage read?
Answer: Its self-cleavage is 0.3.
